From ChEMBL document CHEMBL1121529, “Synthesis of [82Br]bromperidol and preliminary tissue distribution studies in the rat” (J Med Chem, 1980)

Legend:
Design in all cases: dose 0.2 mg/kg, route intravenous
Rattus norvegicus [1] = assay: Tested for the tissue distribution of Br activity at 120 min in kidney following intravenous injection in rat at the dose of 0.2 mg/kg; format: ADME, organism-based; details: in vivo, 2 h
Method in brief: (§1)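 Male Sprague-Dawley rats (300-320 g, fed ad libitum) anesthetized with sodium pentobarbital 45 mg/kg, then given an iv bolus into the jugular vein of 19-22 µCi (0.2 mg/kg) [82Br]bromperidol in propylene glycol-ethanol-water (40:20:40), pH 4. Rats serially sacrificed by cardiac puncture. Organs counted 100 s at ~12 000 cpm with decay correction. Values are % dose/g, mean and SD of three.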

Rattus norvegicus [2] = assay: Tested for the tissue distribution of Br activity at 30 min in lung following intravenous injection in rat at the dose of 0.2 mg/kg; format: ADME, organism-based; details: in vivo, 0.5 h; method in brief: as §1
Rattus norvegicus [3] = assay: Tested for the tissue distribution of Br activity at 45 min in lung following intravenous injection in rat at the dose of 0.2 mg/kg; format: ADME, organism-based; details: in vivo, 0.75 h; method in brief: as §1
Rattus norvegicus [4] = assay: Tested for the tissue distribution of Br activity at 15 min in blood following intravenous injection in rat at the dose of 0.2 mg/kg; format: ADME, organism-based; details: in vivo, 0.25 h; method in brief: as §1
Rattus norvegicus [5] = assay: Tested for the tissue distribution of Br activity at 45 min in blood following intravenous injection in rat at the dose of 0.2 mg/kg; format: ADME, organism-based; details: in vivo, 0.75 h; method in brief: as §1
Rattus norvegicus [6] = assay: Tested for the tissue distribution of Br activity at 30 min in liver following intravenous injection in rat at the dose of 0.2 mg/kg; format: ADME, organism-based; details: in vivo, 0.5 h; method in brief: as §1
Rattus norvegicus [7] = assay: Tested for the tissue distribution of Br activity at 30 min in blood following intravenous injection in rat at the dose of 0.2 mg/kg; format: ADME, organism-based; details: in vivo, 0.5 h; method in brief: as §1
Rattus norvegicus [8] = assay: Tested for the tissue distribution of Br activity at 120 min in lung following intravenous injection in rat at the dose of 0.2 mg/kg; format: ADME, organism-based; details: in vivo, 2 h; method in brief: as §1
Rattus norvegicus [9] = assay: Tested for the tissue distribution of Br activity at 60 min in kidney following intravenous injection in rat at the dose of 0.2 mg/kg; format: ADME, organism-based; details: in vivo, 1 h; method in brief: as §1
Rattus norvegicus [10] = assay: Tested for the tissue distribution of Br activity at 60 min in lung following intravenous injection in rat at the dose of 0.2 mg/kg; format: ADME, organism-based; details: in vivo, 1 h; method in brief: as §1
Rattus norvegicus [11] = assay: Tested for the tissue distribution of Br activity at 30 min in brain following intravenous injection in rat at the dose of 0.2 mg/kg; format: ADME, organism-based; details: in vivo, 0.5 h; method in brief: as §1
Rattus norvegicus [12] = assay: Tested for the tissue distribution of Br activity at 15 min in brain following intravenous injection in rat at the dose of 0.2 mg/kg; format: ADME, organism-based; details: in vivo, 0.25 h; method in brief: as §1
Rattus norvegicus [13] = assay: Tested for the tissue distribution of Br activity at 15 min in lungs following intravenous injection in rat at the dose of 0.2 mg/kg; format: ADME, organism-based, Lung; details: in vivo, 0.25 h; method in brief: as §1
Rattus norvegicus [14] = assay: Tested for the tissue distribution of Br activity at 45 min in kidney following intravenous injection in rat at the dose of 0.2 mg/kg; format: ADME, organism-based; details: in vivo, 0.75 h; method in brief: as §1
Rattus norvegicus [15] = assay: Tested for the tissue distribution of Br activity at 120 min in brain following intravenous injection in rat at the dose of 0.2 mg/kg; format: ADME, organism-based; details: in vivo, 2 h; method in brief: as §1
Rattus norvegicus [16] = assay: Tested for the tissue distribution of Br activity at 15 min in liver following intravenous injection in rat at the dose of 0.2 mg/kg; format: ADME, organism-based; details: in vivo, 0.25 h; method in brief: as §1
Rattus norvegicus [17] = assay: Tested for the tissue distribution of Br activity at 60 min in liver following intravenous injection in rat at the dose of 0.2 mg/kg; format: ADME, organism-based; details: in vivo, 1 h; method in brief: as §1
Rattus norvegicus [18] = assay: Tested for the tissue distribution of Br activity at 60 min in blood following intravenous injection in rat at the dose of 0.2 mg/kg; format: ADME, organism-based; details: in vivo, 1 h; method in brief: as §1
Rattus norvegicus [19] = assay: Tested for the tissue distribution of Br activity at 120 min in blood following intravenous injection in rat at the dose of 0.2 mg/kg; format: ADME, organism-based; details: in vivo, 2 h; method in brief: as §1
Rattus norvegicus [20] = assay: Tested for the tissue distribution of Br activity at 60 min in brain following intravenous injection in rat at the dose of 0.2 mg/kg; format: ADME, organism-based; details: in vivo, 1 h; method in brief: as §1
Rattus norvegicus [21] = assay: Tested for the tissue distribution of Br activity at 120 min in liver following intravenous injection in rat at the dose of 0.2 mg/kg; format: ADME, organism-based; details: in vivo, 2 h; method in brief: as §1
Rattus norvegicus [22] = assay: Tested for the tissue distribution of Br activity at 15 min in kidney following intravenous injection in rat at the dose of 0.2 mg/kg; format: ADME, organism-based; details: in vivo, 0.25 h; method in brief: as §1
Rattus norvegicus [23] = assay: Tested for the tissue distribution of Br activity at 45 min in brain following intravenous injection in rat at the dose of 0.2 mg/kg; format: ADME, organism-based; details: in vivo, 0.75 h; method in brief: as §1
Rattus norvegicus [24] = assay: Tested for the tissue distribution of Br activity at 45 min in liver following intravenous injection in rat at the dose of 0.2 mg/kg; format: ADME, organism-based; details: in vivo, 0.75 h; method in brief: as §1
Rattus norvegicus [25] = assay: Tested for the tissue distribution of Br activity at 30 min in kidney following intravenous injection in rat at the dose of 0.2 mg/kg; format: ADME, organism-based; details: in vivo, 0.5 h; method in brief: as §1

A Dose/g (Rattus norvegicus [1]) of 0.61%, a Dose/g (Rattus norvegicus [2]) of 3.17% and a Dose/g (Rattus norvegicus [3]) of 2.75% were found for O=C(CCCN1CCC(O)(c2ccc(Br)cc2)CC1)c1ccc(F)cc1 [BROMPERIDOL] in this work. It also gave a Dose/g (Rattus norvegicus [4]) of 0.15%, a Dose/g (Rattus norvegicus [5]) of 0.14% and a Dose/g (Rattus norvegicus [6]) of 1.66%. It also gave a Dose/g (Rattus norvegicus [7]) of 0.14%, a Dose/g (Rattus norvegicus [8]) of 1.23% and a Dose/g (Rattus norvegicus [9]) of 0.93%. The Dose/g (Rattus norvegicus [10]) was 2.25%, the Dose/g (Rattus norvegicus [11]) was 0.41% and the Dose/g (Rattus norvegicus [12]) was 0.58%. The Dose/g (Rattus norvegicus [13]) was 5.07%, the Dose/g (Rattus norvegicus [14]) was 1.03% and the Dose/g (Rattus norvegicus [15]) was 0.2%. The Dose/g (Rattus norvegicus [16]) was 1.53%, the Dose/g (Rattus norvegicus [17]) was 1.58% and the Dose/g (Rattus norvegicus [18]) was 0.14%. For the same compound, the Dose/g (Rattus norvegicus [19]) was 0.12%, the Dose/g (Rattus norvegicus [20]) was 0.32% and the Dose/g (Rattus norvegicus [21]) was 1.44%. It also gave a Dose/g (Rattus norvegicus [22]) of 1.63%, a Dose/g (Rattus norvegicus [23]) of 0.41% and a Dose/g (Rattus norvegicus [24]) of 1.7%. It also gave a Dose/g (Rattus norvegicus [25]) of 1.2%.
